Assay results as given in the RNAGym collection of RNA variant scans (doi:10.1126/science.aae0568).
Fewer inactive variants are shown than the library holds.

B1: tRNA (parent)
chain: GUUCCGUUGGCGUAAUGGUAACGCGUCUCCCUCCUAAGGAGAAGACUGCGGGUUCGAGUCCCGUACGGAACG

Variants of: B1
Assay: yeast fitness relative to wild type (ratio to wild type); higher = fitter; tRNA-Arg(CCU), competitive growth, 37 C, YPD
Outline: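 Changes in genotype frequencies gave Darwinian fitness relative to wild type. Frequencies were read by 100-nucleotide paired-end sequencing of gene amplicons before and after pooled Saccharomyces cerevisiae strains, carrying tRNA-Arg(CCU) gene variants at the native locus, were competed in YPD at 37°C for 24 hours in six replicates. A genotype was kept only with ≥ 100 starting reads, and estimates < 0.5 were set to 0.5.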

Variant	yeast fitness
C22G C29G C62U	≤ 0.5
C22G A36C U54C C55U C60A C62G A69U	≤ 0.5
C22G C33A A36C A43U C55G	≤ 0.5
C22G G63A C66U	0.593
C22U C24U G58C A65C	≤ 0.5
C22G U28A G67C	≤ 0.5
C22U A36C U54C A57U	≤ 0.5
C22G C46A C49U G68A	≤ 0.5
C22U C29U	0.821
C22G C34U C66U	≤ 0.5
C22U C33U G51A	≤ 0.5
C22G G52C C66U G68A	≤ 0.5
C22G U28A A36U	0.631
C22U C24U C33U A40U	≤ 0.5
C22U C29A G68A A69C	0.55
C22G C27G C29G C34A A36G A43U A65U	≤ 0.5
C22G C24G G50A C66U A69C	≤ 0.5
C22G G25C	0.977
C22G G25A	0.993
C22U G23A G56A	≤ 0.5
C22G C27U C33A A36C A43G C55G	≤ 0.5
C22G U26C U32A G48A	≤ 0.5
C22G C29G A42C A45C C61G A69U	≤ 0.5
C22G A36C G48A C61A C66U	≤ 0.5

Variant	yeast fitness
C22G G23A C46U A57G	≤ 0.5
C22G U64C	0.856
C22U C31G C49U C66U G67A	0.563
C22U C34G A36U A65C	0.573
C22G G38A U47C	≤ 0.5
C22G C31G U54A C61G A69C	≤ 0.5
C22G U32A C60A A69C	0.619
C22U A37U C49A C62U	0.598
C22G C31U C62U A65U	≤ 0.5
C22G G38C	0.775
C22U G23C C55U C60G	0.54
C22G U28A C31G C55A	≤ 0.5
C22U C24G C30G A40U	≤ 0.5
C22G C30G U47C U54C	≤ 0.5
C22G A36C	0.585
C22U C27U	0.713
C22U C27G	0.721
C22G G63C	0.623
C22G A57G C61A	≤ 0.5
C22G C60G C66A	≤ 0.5
C22A U47A A70G	0.577
C22G A42C C66G G67U	≤ 0.5
C22G G50C C55G	≤ 0.5
C22U C24G C49G G56A	≤ 0.5

Variant	yeast fitness
C22G C49A	0.682
C22G C49G	0.664
C22G C49U	0.986
C22G C33A A36C A43G C55G	0.595
C22G C30G G50A A57U	≤ 0.5
C22G C30U A37G A43U	0.549
C22G C27G C31G G48A C61G A69U	≤ 0.5
C22G U59A A69G	≤ 0.5
C22U A42G A45C C55G U64G	≤ 0.5
C22U C31G C49U A65G	≤ 0.5
C22G C27G C31G A69U	0.554
C22G U32C U47C U53G	≤ 0.5
C22G C46A G48A A57U C60A	0.576
C22G C34G U35A A36U C55U	≤ 0.5
C22G G44A	0.846
C22G C31G U54G	0.595
C22U C46G C49G	0.564
C22U C27U C55A A57U C61G	≤ 0.5
C22G C30A C49A A69U	≤ 0.5
C22G C30G G68A	≤ 0.5
C22G C60G C62U	≤ 0.5
C22G C31U G39A	0.636
C22G C34G C61G	≤ 0.5
C22U C27G A69U	0.508

Variant	yeast fitness
C22G C34A C66A	0.703
C22U C24U U26A U47C	≤ 0.5
C22G A36G C46U	0.709
C22U A40G C46U G63A	≤ 0.5
C22U C34G A36U	0.519
C22G A69G	0.952
C22G G44C U47C A70C	≤ 0.5
C22G C30A A45G	≤ 0.5
C22G C33U	0.713
C22A U59C	0.814
C22U A37G G48C C55U	0.64
C22G C49G A69U	0.634
C22G C24G C29U C33U A37C G52A	0.625
C22G C29U	0.838
C22G C29G	0.546
C22U C30U U47A	≤ 0.5
C22G C34G A70C	0.608
C22G C24G U32A C66U	≤ 0.5
C22G U28A C31G	≤ 0.5
C22U C55U G67C	≤ 0.5
C22U C31U U47G	≤ 0.5
C22U C27G A37G A42C	≤ 0.5
C22G C30G U59A	≤ 0.5
C22U C55U A65G	≤ 0.5

Variant	yeast fitness
C22G C29G G63A	≤ 0.5
C22G C24U G50C	≤ 0.5
C22U C30A A42C G58A	≤ 0.5
C22G G58U	1.05
C22G C24U C29U A42U	≤ 0.5
C22G A43C	0.708
C22G A43G	0.702
C22U A36U G56A C66U	≤ 0.5
C22G C49U A57C	0.594
C22U C31A	0.762
C22G C49A G56C G58C C60G	0.605
C22G C34U C60U C62U A70C	≤ 0.5
C22U C49G	0.87
C22U C31A A37C U47C G67A	≤ 0.5
C22G C24G U47C	0.642
C22G C27G C31G C60U	≤ 0.5
C22G U26C C33U A37U A40C	≤ 0.5
C22U A36C C60G	≤ 0.5
C22U C27U A57U C61G	0.574
C22A U47A	0.629
C22A U47A C66A	≤ 0.5
C22G C27U U59A	0.571
C22U C30A C49A C55A C62U C66U	0.667
C22U G23A G48A A65U	≤ 0.5

Variant	yeast fitness
C22G C30G G50A A57U A70G	≤ 0.5
C22G C24U G44C	0.59
C22G C24U G44A	0.555
C22U C27A G58A	0.568
C22G C31U C49U	0.989
C22G A45C A57U C62A	0.716
C22U A37G A45U G52A U54C	≤ 0.5
C22G U32C A37G	0.559
C22G G23U	0.73
C22G G23C	0.779
C22U C27G U28G U32G A45G	≤ 0.5
C22U G25A A65U	0.687
C22U C27A C46A	0.66
C22G A45C	0.583
C22U A37C G52C C62U	≤ 0.5
C22U C31G G48C	≤ 0.5
C22G U53C A65C	0.558
C22U A57G	0.775
C22U A57U	0.617
C22U A57C	0.661
C22G U28C	0.853
C22G U47C U53G	0.551
C22U A37C A40G G52A U53A	≤ 0.5
C22G C62U	0.879

Variant	yeast fitness
C22G A42U G63C	≤ 0.5
C22U C61A C66U	≤ 0.5
C22U C60U	0.723
C22G C61U	0.841
C22G C61A	0.623
C22U G25A	0.849
C22G C27U A70U	0.678
C22U A40G C61U A70U	0.547
C22U A70G	0.784
C22U A40U G48A	≤ 0.5
C22G A70G	0.86
C22G C46A C62U	1.04
C22G C27G C31G G56A C61G A69U	≤ 0.5
C22A U47A G63C	≤ 0.5
C22U A43U C55G	0.595
C22G A57U	0.619
C22U C60G U64G	≤ 0.5
C22U A37C	0.593
C22U A37U	0.694
C22U G23A A70C	≤ 0.5
C22G C55G G63C	0.572
C22G G25C A43G	0.584
C22G C30G A70U	0.601
